In ChEMBL document CHEMBL1135766, “Synthesis of conformationally constrained analogues of linezolid: structure-activity relationship (SAR) studies on selected novel tricyclic oxazolidinones” (2002):
Converted amounts (≈) assume the structure as drawn.

What was measured:
Enterococcus faecium = test: In vitro antibacterial activity against Enterococcus faecium ATCC 12202 (E.fm 154) vancomycin resistant; assay type: functional, enterococcus fecium
Procedure, shortened: (§1)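 Broth microdilution MIC per NCCLS guidelines in Mueller Hinton medium. Doubling dilutions from 256 to 1 μg/mL, inoculum (1–5) × 10⁵ CFU/mL, incubated overnight in ambient air at 35 °C. MIC is the lowest concentration giving complete growth inhibition. Linezolid and vancomycin served as controls.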

Staphylococcus aureus [1] = test: In vitro antibacterial activity against methicillin resistant Staphylococcus aureus ATCC 33591 (S. a. 019); assay type: functional; procedure, shortened: as §1
Staphylococcus aureus [2] = test: In vitro antibacterial activity against Staphylococcus aureus ATCC 49951 (S. a. 213); assay type: functional; procedure, shortened: as §1
Enterococcus faecalis [3] = test: In vitro antibacterial activity against Enterococcus faecalis ATCC 29212 (E. f. 034) vancomycin sensitive; assay type: functional; procedure, shortened: as §1
Enterococcus faecalis [4] = test: In vitro antibacterial activity against Enterococcus faecalis ATCC 29212 (E. f. 153) vancomycin sensitive; assay type: functional
Procedure, shortened: (§2)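 Broth microdilution per NCCLS guidelines in Mueller Hinton medium. Doubling dilutions 256–1 μg/mL; inoculum (1–5) × 10⁵ CFU/mL; plates incubated overnight at 35 °C in ambient air. MIC read as the lowest concentration giving complete growth inhibition. Linezolid and vancomycin served as controls.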

Staphylococcus aureus [5] = test: In vitro antibacterial activity against Staphylococcus aureus ATCC 29213 (S. a. 035); assay type: functional; procedure, shortened: as §2
Enterococcus faecalis [6] = test: In vitro antibacterial activity against Enterococcus faecalis NCTC 12201 (E. f. 153) vancomycin resistant; assay type: functional; procedure, shortened: as §1
Mus musculus [7] = test: In vivo antibacterial activity in a murine systemic infection model; assay type: functional
Procedure, shortened: (§3)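 Female Swiss Albino mice (22–25 g, n = 6) were infected intraperitoneally with 0.5 mL S. aureus ATCC 29213. The inoculum was grown 2–3 h at 35 °C in BHI broth and adjusted to 100 × LD50 in 5% hog gastric mucin. Compound was suspended in 0.25% carboxymethyl cellulose and given orally 1 and 6 h post-infection; controls received saline. Cumulative mortality was scored over 48 h, and ED50 was derived by linear regression.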

Mus musculus [8] = test: In vivo antibacterial activity in a murine systemic infection model (95%confidence limits); assay type: functional; procedure, shortened: as §3

CCO/C(S)=N\C[C@H]1CN(c2cc(F)c3c(c2)OC[C@@H]2CCCN32)C(=O)O1
MIC (Enterococcus faecium): 2 µg/mL (≈ 5.06 µM) | MIC (Staphylococcus aureus [1]): 1 µg/mL (≈ 2.53 µM) | MIC (Staphylococcus aureus [2]): 2 µg/mL (≈ 5.06 µM) | MIC (Enterococcus faecalis [3]): 2 µg/mL (≈ 5.06 µM) | MIC (Enterococcus faecalis [4]): 2 µg/mL (≈ 5.06 µM) | MIC (Staphylococcus aureus [5]): 2 µg/mL (≈ 5.06 µM)

C=CC(=O)NC[C@H]1CN(c2ccc3c(c2)OC[C@@H]2CCCN32)C(=O)O1
MIC (Enterococcus faecium): 8 µg/mL (≈ 23.3 µM) | MIC (Staphylococcus aureus [1]): 4 µg/mL (≈ 11.6 µM) | MIC (Enterococcus faecalis [3]): 8 µg/mL (≈ 23.3 µM) | MIC (Enterococcus faecalis [6]): 8 µg/mL (≈ 23.3 µM) | MIC (Staphylococcus aureus [5]): 8 µg/mL (≈ 23.3 µM)

O=C(CC(F)(F)F)NC[C@H]1CN(c2cc(F)c3c(c2)OC[C@@H]2CCCN32)C(=O)O1
MIC (Enterococcus faecium): 4 µg/mL (≈ 9.58 µM) | MIC (Staphylococcus aureus [1]): 4 µg/mL (≈ 9.58 µM) | MIC (Staphylococcus aureus [2]): 8 µg/mL (≈ 19.2 µM) | MIC (Enterococcus faecalis [3]): 4 µg/mL (≈ 9.58 µM) | MIC (Enterococcus faecalis [6]): 4 µg/mL (≈ 9.58 µM) | MIC (Staphylococcus aureus [5]): 8 µg/mL (≈ 19.2 µM)

O=C(NC[C@H]1CN(c2ccc3c(c2)OC[C@@H]2CCCN32)C(=O)O1)C(F)F
MIC (Enterococcus faecium): 4 µg/mL (≈ 10.9 µM) | MIC (Staphylococcus aureus [1]): 2 µg/mL (≈ 5.44 µM) | MIC (Enterococcus faecalis [3]): 4 µg/mL (≈ 10.9 µM) | MIC (Enterococcus faecalis [4]): 4 µg/mL (≈ 10.9 µM) | MIC (Staphylococcus aureus [5]): 4 µg/mL (≈ 10.9 µM)

CCCC(=O)NC[C@H]1CN(c2cc(F)c3c(c2)OC[C@@H]2CCCN32)C(=O)O1
MIC (Enterococcus faecium): 4 µg/mL (≈ 10.6 µM) | MIC (Staphylococcus aureus [1]): 4 µg/mL (≈ 10.6 µM) | MIC (Staphylococcus aureus [2]): 4 µg/mL (≈ 10.6 µM) | MIC (Enterococcus faecalis [3]): 4 µg/mL (≈ 10.6 µM) | MIC (Enterococcus faecalis [6]): 4 µg/mL (≈ 10.6 µM) | MIC (Staphylococcus aureus [5]): 4 µg/mL (≈ 10.6 µM)

C=CC(=O)NC[C@H]1CN(c2cc(F)c3c(c2)OC[C@@H]2CCCN32)C(=O)O1
MIC (Enterococcus faecium): 4 µg/mL (≈ 11.1 µM) | MIC (Staphylococcus aureus [1]): 4 µg/mL (≈ 11.1 µM) | MIC (Staphylococcus aureus [2]): 4 µg/mL (≈ 11.1 µM) | MIC (Enterococcus faecalis [3]): 4 µg/mL (≈ 11.1 µM) | MIC (Enterococcus faecalis [6]): 4 µg/mL (≈ 11.1 µM) | ED50 (Mus musculus [7]): 30 mg/kg | MIC (Staphylococcus aureus [5]): 4 µg/mL (≈ 11.1 µM)

O=C(CCl)NC[C@H]1CN(c2cc(F)c3c(c2)OC[C@@H]2CCCN32)C(=O)O1
MIC (Enterococcus faecium): 2 µg/mL (≈ 5.21 µM) | MIC (Staphylococcus aureus [1]): 1 µg/mL (≈ 2.61 µM) | MIC (Enterococcus faecalis [3]): 2 µg/mL (≈ 5.21 µM) | MIC (Enterococcus faecalis [4]): 2 µg/mL (≈ 5.21 µM) | MIC (Staphylococcus aureus [5]): 1 µg/mL (≈ 2.61 µM)

C/C(S)=N\C[C@H]1CN(c2cc(F)c3c(c2)OC[C@@H]2CCCN32)C(=O)O1
MIC (Enterococcus faecium): 1 µg/mL (≈ 2.74 µM) | MIC (Staphylococcus aureus [1]): 0.5 µg/mL (≈ 1.37 µM) | MIC (Staphylococcus aureus [2]): 0.5 µg/mL (≈ 1.37 µM) | MIC (Enterococcus faecalis [3]): 1 µg/mL (≈ 2.74 µM) | MIC (Enterococcus faecalis [6]): 1 µg/mL (≈ 2.74 µM) | ED50 (Mus musculus [7]): 30 mg/kg | MIC (Staphylococcus aureus [5]): 0.5 µg/mL (≈ 1.37 µM)

CCCCO/C(S)=N\C[C@H]1CN(c2cc(F)c3c(c2)OC[C@@H]2CCCN32)C(=O)O1
MIC (Enterococcus faecium): > 32 µg/mL | MIC (Staphylococcus aureus [1]): > 32 µg/mL | MIC (Staphylococcus aureus [2]): > 32 µg/mL | MIC (Enterococcus faecalis [3]): > 32 µg/mL | MIC (Enterococcus faecalis [4]): > 32 µg/mL | MIC (Staphylococcus aureus [5]): > 32 µg/mL

CCCC/C(S)=N\C[C@H]1CN(c2cc(F)c3c(c2)OC[C@@H]2CCCN32)C(=O)O1
MIC (Enterococcus faecium): 2 µg/mL (≈ 4.91 µM) | MIC (Staphylococcus aureus [1]): 2 µg/mL (≈ 4.91 µM) | MIC (Staphylococcus aureus [2]): 2 µg/mL (≈ 4.91 µM) | MIC (Enterococcus faecalis [3]): 2 µg/mL (≈ 4.91 µM) | MIC (Enterococcus faecalis [6]): 2 µg/mL (≈ 4.91 µM) | MIC (Staphylococcus aureus [5]): 4 µg/mL (≈ 9.82 µM)

O=C1O[C@@H](C/N=C/S)CN1c1cc(F)c2c(c1)OC[C@@H]1CCCN21
MIC (Enterococcus faecium): 2 µg/mL (≈ 5.69 µM) | MIC (Staphylococcus aureus [1]): 1 µg/mL (≈ 2.85 µM) | MIC (Staphylococcus aureus [2]): 1 µg/mL (≈ 2.85 µM) | MIC (Enterococcus faecalis [3]): 1 µg/mL (≈ 2.85 µM) | MIC (Enterococcus faecalis [6]): 1 µg/mL (≈ 2.85 µM) | ED50 (Mus musculus [7]): 9.07 mg/kg | MIC (Staphylococcus aureus [5]): 1 µg/mL (≈ 2.85 µM)

O=CNC[C@H]1CN(c2cc(F)c3c(c2)OC[C@@H]2CCCN32)C(=O)O1
MIC (Enterococcus faecium): 8 µg/mL (≈ 23.9 µM) | MIC (Staphylococcus aureus [1]): 4 µg/mL (≈ 11.9 µM) | MIC (Staphylococcus aureus [2]): 4 µg/mL (≈ 11.9 µM) | MIC (Enterococcus faecalis [3]): 4 µg/mL (≈ 11.9 µM) | MIC (Enterococcus faecalis [6]): 4 µg/mL (≈ 11.9 µM) | MIC (Staphylococcus aureus [5]): 8 µg/mL (≈ 23.9 µM)

CC(C)C(=O)NC[C@H]1CN(c2cc(F)c3c(c2)OC[C@@H]2CCCN32)C(=O)O1
MIC (Enterococcus faecium): 16 µg/mL (≈ 42.4 µM) | MIC (Staphylococcus aureus [1]): 8 µg/mL (≈ 21.2 µM) | MIC (Staphylococcus aureus [2]): 8 µg/mL (≈ 21.2 µM) | MIC (Enterococcus faecalis [3]): 16 µg/mL (≈ 42.4 µM) | MIC (Enterococcus faecalis [6]): 16 µg/mL (≈ 42.4 µM) | MIC (Staphylococcus aureus [5]): 8 µg/mL (≈ 21.2 µM)

O=C(NC[C@H]1CN(c2ccc3c(c2)OC[C@@H]2CCCN32)C(=O)O1)C(Cl)Cl
MIC (Enterococcus faecium): 8 µg/mL (≈ 20 µM) | MIC (Staphylococcus aureus [1]): 4 µg/mL (≈ 9.99 µM) | MIC (Enterococcus faecalis [3]): 8 µg/mL (≈ 20 µM) | MIC (Enterococcus faecalis [4]): 8 µg/mL (≈ 20 µM) | MIC (Staphylococcus aureus [5]): 4 µg/mL (≈ 9.99 µM)

CN[C@H](CC(C)C)C(=O)N[C@H]1C(=O)N[C@@H](CC(N)=O)C(=O)N[C@H]2C(=O)N[C@H]3C(=O)N[C@H](C(=O)N[C@H](C(=O)O)c4cc(O)cc(O)c4-c4cc3ccc4O)[C@H](O)c3ccc(c(Cl)c3)Oc3cc2cc(c3O[C@@H]2O[C@H](CO)[C@@H](O)[C@H](O)[C@H]2O[C@H]2C[C@](C)(N)[C@H](O)[C@H](C)O2)Oc2ccc(cc2Cl)[C@H]1O [VANCOMYCIN]
MIC (Enterococcus faecium): > 32 µg/mL | MIC (Enterococcus faecalis [3]): 2 µg/mL (≈ 1.38 µM) | MIC (Enterococcus faecalis [4]): 2 µg/mL (≈ 1.38 µM) | ED50 (Mus musculus [8]): 3.93 mg/kg

CC(=O)NC[C@H]1CN(c2ccc3c(c2)OC[C@@H]2CCCN32)C(=O)O1
MIC (Enterococcus faecium): 16 µg/mL (≈ 48.3 µM) | MIC (Staphylococcus aureus [1]): 4 µg/mL (≈ 12.1 µM) | MIC (Staphylococcus aureus [2]): 4 µg/mL (≈ 12.1 µM) | MIC (Enterococcus faecalis [3]): 16 µg/mL (≈ 48.3 µM) | MIC (Enterococcus faecalis [6]): 16 µg/mL (≈ 48.3 µM) | MIC (Staphylococcus aureus [5]): 8 µg/mL (≈ 24.1 µM)

CS/C(S)=N\C[C@H]1CN(c2cc(F)c3c(c2)OC[C@@H]2CCCN32)C(=O)O1
MIC (Staphylococcus aureus [1]): 1 µg/mL (≈ 2.52 µM) | MIC (Staphylococcus aureus [2]): 1 µg/mL (≈ 2.52 µM) | MIC (Enterococcus faecalis [3]): 1 µg/mL (≈ 2.52 µM) | MIC (Enterococcus faecalis [4]): 1 µg/mL (≈ 2.52 µM) | ED50 (Mus musculus [8]): 30 mg/kg | MIC (Enterococcus faecalis [6]): 1 µg/mL (≈ 2.52 µM) | MIC (Staphylococcus aureus [5]): 2 µg/mL (≈ 5.03 µM)

CC(=O)NC[C@H]1CN(c2cc(F)c3c(c2)OC[C@@H]2CCCN32)C(=O)O1
MIC (Enterococcus faecium): 4 µg/mL (≈ 11.4 µM) | MIC (Staphylococcus aureus [1]): 1 µg/mL (≈ 2.86 µM) | MIC (Staphylococcus aureus [2]): 2 µg/mL (≈ 5.72 µM) | MIC (Enterococcus faecalis [3]): 2 µg/mL (≈ 5.72 µM) | MIC (Enterococcus faecalis [6]): 2 µg/mL (≈ 5.72 µM) | ED50 (Mus musculus [7]): 8.6 mg/kg | MIC (Staphylococcus aureus [5]): 2 µg/mL (≈ 5.72 µM)
